According to ChEMBL document CHEMBL1132160, “Structure-antiviral activity relationship in the series of pyrimidine and purine N-[2-(2-phosphonomethoxy)ethyl] nucleotide analogues. 1. Derivatives substituted at the carbon atoms of the base” (J Med Chem, 1999):
In brackets after ≈: the same amount, converted by molar mass.

Columns and labels:
[1] = Inhibitory activity against murine sarcoma virus induced transformation of murine C3H/3T3 embryo fibroblasts; format: functional, Mus musculus
Method in brief: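 Murine C3H/3T3 embryo fibroblasts were seeded at 5 × 10⁵ cells/mL. After 24 h they were infected with 80 focus-forming units of MSV for 90–120 min at 37 °C. The medium was then replaced with fresh medium containing various compound concentrations, and transformation was examined microscopically after 6 days.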

[2] = system: Human immunodeficiency virus 1; assay: Inhibition of human immunodeficiency virus type 1 (HIV-1) induced cytopathogenicity in CEM cells; format: functional, organism-based; conditions: Human immunodeficiency virus 1, CCRF-CEM
Method in brief: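 CEM cells (~3 × 10⁵ cells/mL) were infected with 100 CCID50 of HIV-1 (IIIB)/mL and plated with dilutions of compound. After 4 days at 37 °C, giant cell formation was assessed microscopically.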

[3] = system: Human immunodeficiency virus 2; assay: Inhibition of human immunodeficiency virus type 2 (HIV-2) induced cytopathogenicity in CEM cells; format: functional, organism-based; conditions: Human immunodeficiency virus 2, CCRF-CEM
Human alphaherpesvirus 1 [4] = assay: Inhibition of herpes simplex virus type 1 (HSV-1) F strain; format: functional, organism-based
Method in brief: (§1)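 Confluent E6SM cell cultures were inoculated with 100 CCID50 of virus and allowed 1 h for adsorption. Residual virus was then removed, and the cells were incubated with test compound at 400, 200, 100, ... μg/mL. Viral cytopathicity was scored once it reached completion in untreated infected controls.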

Human alphaherpesvirus 1 [5] = assay: Inhibitory activity against herpes simplex virus type 1 (HSV-1) KOS strain; format: functional, organism-based; method in brief: as §1
Human alphaherpesvirus 1 [6] = assay: Inhibitory activity against herpes simplex virus type 1 (HSV-1) McIntyre strain; format: functional, organism-based; method in brief: as §1
[7] = Inhibitory activity against herpes simplex virus type 2 (HSV-2) 196 strain; format: functional; method in brief: as §1
Human alphaherpesvirus 2 [8] = assay: Inhibitory activity against herpes simplex virus type 2 (HSV-2) Lyons strain; format: functional, organism-based; method in brief: as §1
Vaccinia virus [9] = assay: Inhibitory activity against vaccinia virus (VV); format: functional, organism-based; conditions: Orthopoxvirus vaccinia
Method in brief: (§2)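 Confluent E6SM cell cultures were inoculated with 100 CCID50 of virus and left for 1 h adsorption, then residual virus was removed. Cultures were incubated with test compound at serial concentrations (400, 200, 100, ... μg/mL). Virus-induced cytopathicity was scored once it reached completion in untreated infected control cultures.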

Cytomegalovirus [10] = assay: Inhibitory activity against cytomegalovirus (CMV) AD 169 strain; format: functional, organism-based; conditions: Human betaherpesvirus 5
Method in brief: (§3)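 HEL cell cultures, grown to confluence, received 100 CCID50 of virus. After 1 h adsorption, the inoculum was removed and the cultures were incubated with serial concentrations of compound (400, 200, 100, ... μg/mL).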

Cytomegalovirus [11] = assay: Inhibitory activity against cytomegalovirus (CMV) Davis strain; format: functional, organism-based; conditions: Human betaherpesvirus 5; method in brief: as §3
HEL [12] = assay: Compound was evaluated for inhibitory activity against varicella zoster virus thymidine kinase (VZV TK-) 07/1 strain; NA=not active; format: functional, cell-based, Homo sapiens
Human alphaherpesvirus 2 [13] = assay: Inhibitory activity against herpes simplex virus type 2 (HSV-2) G strain; format: functional, organism-based; method in brief: as §1
[14] = system: Human immunodeficiency virus 1; assay: Antiviral activity against human immunodeficiency virus type-1 (HIV-1) in MT-4 cells; format: functional, organism-based; conditions: Human immunodeficiency virus 1, MT4
Method in brief: (§4)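 Human MT-4 cells (~4 × 10⁵ cells/mL) were infected with 100 CCID50 of HIV-1 (IIIB)/mL and seeded into wells containing compound dilutions. After 5 days at 37 °C, viable cells were counted by trypan blue exclusion in a blood cell counting chamber.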

MT4 [15] = assay: Antiviral activity against human immunodeficiency virus type 2 (HIV-2) in MT-4 cells; format: functional, cell-based
Human alphaherpesvirus 1 [16] = assay: Inhibitory activity against herpes simplex virus type 1 (HSV-1) F strain; format: functional, organism-based; method in brief: as §1
Human alphaherpesvirus 1 [17] = assay: Inhibitory activity against herpes simplex virus type 1 (HSV-1) KOS strain.; format: functional, organism-based; method in brief: as §1
Human alphaherpesvirus 1 [18] = assay: Iactivity against herpes simplex virus type 1 (HSV-1) McIntyre strain.; format: functional, organism-based; method in brief: as §1
Human alphaherpesvirus 2 [19] = assay: Inhibitory activity against herpes simplex virus type 2 (HSV-2) 196 strain.; format: functional, organism-based; method in brief: as §1
Human alphaherpesvirus 2 [20] = assay: Inhibitory activity against herpes simplex virus type 2 (HSV-2) G strain.; format: functional, organism-based; method in brief: as §1
E6SM [21] = assay: Inhibitory activity against herpes simplex virus type 2 (HSV-2) Lyons strain.; format: functional, cell-based, Homo sapiens; method in brief: as §1
Vaccinia virus [22] = assay: Inhibitory activity against vaccinia virus (VV).; format: functional, organism-based, Orthopoxvirus vaccinia; method in brief: as §2
MT4 [23] = assay: Inhibitory activity of compound against human immunodeficiency virus type 1 (HIV-1) induced cytopathogenicity in MT-4 cells; NA=Not Active; format: functional, cell-based; method in brief: as §4
Human alphaherpesvirus 1 [24] = assay: Inhibitory activity against herpes simplex virus type 1 thymidine kinase (HSV-1 TK-) VMW 1837 strain.
HEL [25] = assay: Compound was evaluated for inhibitory activity against cytomegalovirus (CMV) AD 169 strain; NA=not active; format: functional, cell-based, Homo sapiens; method in brief: as §3
HEL [26] = assay: Compound was evaluated for inhibitory activity against cytomegalovirus (CMV) Davis strain; NA=Not Active; format: functional, cell-based, Homo sapiens; method in brief: as §3
[27] = system: Human immunodeficiency virus 1; assay: Inhibitory activity of compound against human immunodeficiency virus type 1 (HIV-1) induced cytopathogenicity in MT-4 cells; format: functional, organism-based; conditions: Human immunodeficiency virus 1, MT4; method in brief: as §4
[28] = system: Human immunodeficiency virus 2; assay: Inhibitory activity against human immunodeficiency virus type 2 (HIV-2) induced cytopathogenicity in MT-4 cells; format: functional, organism-based; conditions: Human immunodeficiency virus 2, MT4
E6SM [29] = assay: Compound was evaluated for inhibitory activity against herpes simplex virus type 1 thymidine kinase (HSV-1 TK-) B2006 strain; NA=not active; format: functional, cell-based, Homo sapiens; method in brief: as §1
HEL [30] = assay: Compound was evaluated for inhibitory activity against varicella zoster virus thymidine kinase (VZV TK+) OKA strain; NA=Not Active; format: functional, cell-based, Homo sapiens; method in brief: as §3
HEL [31] = assay: Compound was evaluated for inhibitory activity against varicella zoster virus thymidine kinase (VZV TK+) YS strain; NA=not active; format: functional, cell-based, Homo sapiens; method in brief: as §3

SMILES	EC50 [1] [µg/mL]	EC50 [2] [µg/mL]	EC50 [3] [µg/mL]	EC50 (Human alphaherpesvirus 1 [4]) [µg/mL]	EC50 (Human alphaherpesvirus 1 [5]) [µg/mL]	EC50 (Human alphaherpesvirus 1 [6]) [µg/mL]	EC50 [7] [µg/mL]	EC50 (Human alphaherpesvirus 2 [8]) [µg/mL]	EC50 (Vaccinia virus [9]) [µg/mL]	EC50 (Cytomegalovirus [10]) [µg/mL]	EC50 (Cytomegalovirus [11]) [µg/mL]	EC50 (Human alphaherpesvirus 1 [16])	EC50 (Human alphaherpesvirus 1 [17])	EC50 (Human alphaherpesvirus 1 [18])	EC50 (Human alphaherpesvirus 2 [19])	EC50 (Human alphaherpesvirus 2 [20])	EC50 (E6SM [21])	EC50 (Vaccinia virus [22])	EC50 (Human alphaherpesvirus 1 [24])	EC50 [27] [µg/mL]	further results
Nc1nc(O)c2c(ncn2CCOCP(=O)(O)O)n1	96 (≈ 332 µM)	> 100	> 100	200 (≈ 692 µM)	300 (≈ 1040 µM)	150 (≈ 519 µM)	200 (≈ 692 µM)	> 400	> 400	> 50	> 50	–	–	–	–	–	–	–	–	–	EC50 (HEL [12]): Not Active; EC50 (Human alphaherpesvirus 2 [13]): 300 µg/mL (≈ 1040 µM)
Nc1nc(S)c2ncn(CCOCP(=O)(O)O)c2n1	1 (≈ 3.28 µM)	–	–	–	–	–	–	–	–	–	–	–	–	–	–	–	–	–	–	–	EC50 [14]: 9.5 µg/mL (≈ 31.1 µM); EC50 (MT4 [15]): 8.9 µg/mL (≈ 29.2 µM)
CC(C)OP(=O)(COCCn1ncc(N)nc1=O)OC(C)C	> 100	–	–	–	–	–	–	–	–	> 100	> 100	Not Active	Not Active	Not Active	Not Active	Not Active	Not Active	Not Active	Not Active	–	EC50 (MT4 [23]): Not Active
CC(C)OP(=O)(COCCn1cnc2nc(N)nc(O)c21)OC(C)C	> 200	> 100	> 100	> 200	> 200	> 200	> 200	> 200	> 200	> 50	> 50	–	–	–	–	–	–	–	–	–	EC50 (HEL [12]): Not Active; EC50 (Human alphaherpesvirus 2 [13]): > 200 µg/mL
CCOP(=O)(O)COCCn1cnc2c(N)nc(N)nc21	> 200	–	–	200 (≈ 632 µM)	300 (≈ 949 µM)	300 (≈ 949 µM)	300 (≈ 949 µM)	150 (≈ 474 µM)	> 400	–	–	–	–	–	–	–	–	–	–	> 100	EC50 (HEL [25]): Not Active; EC50 (HEL [26]): Not Active; EC50 [28]: > 400 µg/mL; EC50 (Human alphaherpesvirus 2 [13]): 70 µg/mL (≈ 221 µM)
Nc1nccc2c1ncn2CCOCP(=O)(O)O	> 100	–	–	–	–	–	–	–	–	70 (≈ 257 µM)	400 (≈ 1470 µM)	Not Active	Not Active	Not Active	Not Active	Not Active	Not Active	Not Active	Not Active	> 200	EC50 (E6SM [29]): Not Active
CSc1ncnc2c1ncn2CCOCP(=O)(O)O	> 200	–	–	–	–	–	–	–	–	> 400	> 400	Not Active	Not Active	Not Active	Not Active	Not Active	Not Active	Not Active	Not Active	> 200	EC50 (E6SM [29]): Not Active; EC50 [28]: > 400 µg/mL
Nc1ncnc2c1nc(Br)n2CCOCP(=O)(O)O	> 200	> 100	> 100	–	–	–	–	–	–	> 50	> 50	Not Active	Not Active	Not Active	Not Active	Not Active	Not Active	Not Active	Not Active	> 100	EC50 (E6SM [29]): Not Active; EC50 [28]: > 100 µg/mL
CC(C)OP(=O)(COCCn1ccc(O)cc1=O)OC(C)C	–	–	–	–	–	–	–	–	–	–	–	Not Active	Not Active	Not Active	Not Active	Not Active	Not Active	Not Active	Not Active	> 200	EC50 (HEL [25]): Not Active; EC50 (HEL [26]): Not Active; EC50 (HEL [30]): Not Active; EC50 (HEL [31]): Not Active; EC50 (HEL [12]): Not Active
